Test results reported in ChEMBL document CHEMBL1926538, “3,5-Disubstituted-thiazolidine-2,4-dione analogs as anticancer agents: design, synthesis and biological characterization” (Eur J Med Chem, 2012).
Active and inactive are the calls of the source. No cut-off for these calls is given here.

How the values were obtained:
U-937 [1] = experiment: Growth inhibition of human U937 cells after 24 hrs by MTS assay; format: functional, cell-based; details: U-937, 24 h
In short: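 Cells in RPMI 1640 with 10% heat-inactivated FBS, seeded 2 × 10⁴ cells/well and exposed 24 h. MTS reagent added, then 1 h further incubation at 37 °C, 5% CO₂. Formazan absorbance read at 490 nm. Viability expressed as percentage of untreated controls.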

U-937 [2] = experiment: Growth inhibition of human U937 cells at 320 uM after 72 hrs by MTS assay; format: functional, cell-based
In short: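 U937 cells exposed 72 h, with or without AICA 320 µM, then MTS added. Absorbance read at 490 nm, expressed as percentage of untreated controls. Data are mean percentage viability, n = 6, error bars SEM.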

U-937 [3] = experiment: Inhibition of PI3K-mediated Akt phosphorylation in human U937 cells at 0.3 to 30 uM after 1 hr by Western blot analysis; format: cell-based
[4] = target: RAF proto-oncogene serine/threonine-protein kinase (Homo sapiens) (UniProt P04049); experiment: Inhibition of raf-mediated ERK phosphorylation in human U937 cells at 0.3 to 30 uM after 1 hr by Western blot analysis; format: cell-based; details: U-937
In short: (§1)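 Cells in RPMI 1640 with 10% heat-inactivated FBS, 37 °C, 5% CO2; treated in growing medium (DU145 24 h; U937 1 h at 5 × 10⁵/mL). Lysed by sonication in SDS sample buffer with protease inhibitors plus 1 mM orthovanadate and pyrophosphate, boiled 5 min. Blots blocked in 5% milk, primary antibodies 1:1000 overnight at 4 °C, HRP secondary 1:2000, chemiluminescence; α-tubulin loading control.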

[5] = target: RAF proto-oncogene serine/threonine-protein kinase (Homo sapiens) (UniProt P04049); experiment: Inhibition of raf-mediated MEK phosphorylation in human U937 cells at 0.3 to 30 uM after 1 hr by Western blot analysis; format: cell-based; details: U-937; in short: as §1
U-937 [6] = experiment: Cell cycle arrest in human U937 cells assessed as decrease in S-phase population after 24 hrs by propidium iodide staining-based flow cytometric analysis in presence of MEK inhibitor PD184352; format: functional
In short: (§2)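 Cells cultured in RPMI 1640 with 10% FBS and treated 24 h at the indicated concentrations. Stained with propidium iodide for 4 h at 4 °C in the dark. Flow cytometry gave the percentage of cells in G₀/G₁, S, G₂/M and sub-G₁ phases.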

U-937 [7] = experiment: Cell cycle arrest in human U937 cells assessed as accumulation at G2/M-phase after 24 hrs by propidium iodide staining-based flow cytometric analysis in presence of MEK inhibitor PD184352; format: functional; in short: as §2

Chain of RAF proto-oncogene serine/threonine-protein kinase (Homo sapiens) (P04049 whole entry): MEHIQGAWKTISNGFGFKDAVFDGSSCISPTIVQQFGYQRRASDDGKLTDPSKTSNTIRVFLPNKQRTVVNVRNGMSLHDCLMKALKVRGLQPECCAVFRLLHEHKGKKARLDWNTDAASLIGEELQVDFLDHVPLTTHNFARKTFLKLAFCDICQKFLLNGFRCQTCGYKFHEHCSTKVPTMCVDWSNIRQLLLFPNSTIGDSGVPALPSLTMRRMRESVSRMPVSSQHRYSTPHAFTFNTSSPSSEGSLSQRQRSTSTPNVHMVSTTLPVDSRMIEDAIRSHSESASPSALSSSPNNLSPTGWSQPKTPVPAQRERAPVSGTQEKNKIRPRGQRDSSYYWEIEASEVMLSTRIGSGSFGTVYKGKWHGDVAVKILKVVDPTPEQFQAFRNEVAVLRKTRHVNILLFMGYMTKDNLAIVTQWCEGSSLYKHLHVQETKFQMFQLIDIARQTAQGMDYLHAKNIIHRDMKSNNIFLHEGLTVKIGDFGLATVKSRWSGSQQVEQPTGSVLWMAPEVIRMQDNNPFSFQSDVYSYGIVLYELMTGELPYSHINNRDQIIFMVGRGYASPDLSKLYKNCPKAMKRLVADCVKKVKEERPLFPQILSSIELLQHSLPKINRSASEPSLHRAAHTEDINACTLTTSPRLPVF

| SMILES | IC50 (U-937 [1]) [µM] | other results |
| --- | --- | --- |
| NCCN1C(=O)S/C(=C\CCc2c[nH]c3ccccc23)C1=O | 29.5 | – |
| NCCN1C(=O)S/C(=C\CCc2ccc3[nH]ccc3c2)C1=O | 27.7 | – |
| NCCN1C(=O)c2ccc(Cc3ccccc3)cc2C1=O | > 30 | – |
| CC/C=C1\SC(=O)N(CCN)C1=O | > 30 | – |
| CCOc1ccc(CC/C=C2\SC(=O)N(CCN)C2=O)cc1 | 9.6 | – |
| NC(=O)c1[nH]cnc1N | – | growth inhibition (GI) (U-937 [2]): inactive |
| NCCN1C(=O)S/C(=C\CCC2CC2)C1=O | 14.1 | – |
| CCOc1ccccc1CC/C=C1\SC(=O)N(CCN)C1=O | 11.3 | – |
| CCOc1cccc(CC/C=C2\SC(=O)N(CCN)C2=O)c1 | 10 | – |
| CS(=O)(=O)Nc1ccc(CC/C=C2\SC(=O)N(CCN)C2=O)cc1 | > 30 | – |
| NCCN1C(=O)SC(CCCc2ccccc2)C1=O (racemic) | > 30 | inhibition (U-937 [3]): inactive; inhibition [4]: inactive; inhibition [5]: inactive |
| O=C(NOCC1CC1)c1ccc(F)c(F)c1Nc1ccc(I)cc1Cl | – | Activity (U-937 [6]): Active; Activity (U-937 [7]): Active |

Continued, in another order:

| IC50 (U-937 [1]) [µM] | SMILES | other results |
| --- | --- | --- |
| > 30 | NCCN1C(=O)S/C(=C\CCc2cccnc2)C1=O | – |
| 24.4 | NCCN1C(=O)S/C(=C\CCc2cccc([N+](=O)[O-])c2)C1=O | – |
| > 30 | O=C(O)CN1C(=O)S/C(=C\CCc2ccccc2)C1=O | – |
| 10.4 | NCCN1C(=O)S/C(=C\CCc2ccccc2)C1=O | inhibition (U-937 [3]): inactive; inhibition [4]: inactive; inhibition [5]: inactive |
| 11.3 | O=C1S/C(=C\CCc2ccccc2)C(=O)N1CCO | – |
| > 30 | NCCN1C(=O)S/C(=C\CCc2ccc(S(N)(=O)=O)cc2)C1=O | – |
| > 30 | O=C1S/C(=C\CCc2ccccc2)C(=O)N1CCN1CCOCC1 | – |
| > 30 | NCCN1C(=O)S/C(=C\CCc2ccc([N+](=O)[O-])cc2)C1=O | – |
| 9.4 | COc1ccc(CC/C=C2\SC(=O)N(CCN)C2=O)cc1 | – |
| 21.2 | NCCN1C(=O)S/C(=C\CCc2ccc(Cl)cc2)C1=O | – |
